Screening results from PubChem BioAssay.
An excerpt weighted towards active compounds, which were near 2.4% of everything screened.
PfM18AAP inh: PfM18AAP inhibitors, malaria aminopeptidase, primary screen, biochemical, QFRET, recombinant enzyme. M18 aspartyl aminopeptidase (Plasmodium falciparum 3D7). H-Glu-NHMec fluorogenic cleavage. inhibition, % at 7.35 µM. 1.2% of 290,000 active;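 active = inhibition above the campaign mean inhibition over all tested compounds plus 3 SD, cut at about 28% in these data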;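 note: 0% = plate median of test compound wells and 100% = 2 mM ZnCl2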
VIM-2 inh: VIM-2 metallo-beta-lactamase inhibitors, primary screen, biochemical, epi-absorbance readout, Pseudomonas aeruginosa enzyme; purified VIM-2, nitrocefin hydrolysis, epi-absorbance fluorescence; inhibition, % at 5.6 µM; 0.89% of 290,000 active;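 active = inhibition above the mean of all tested compounds plus 3 SD, cutoff set per screening run, cut at about 7.5% in these data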;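 note: red hydrolysis product quenches plate fluorescence so inhibitors raise well fluorescence; 0% = enzyme with DMSO and 100% = DMSO without enzyme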
IMP-1 inh: IMP-1 metallo-beta-lactamase inhibitors, primary screen, biochemical, epi-absorbance readout, Pseudomonas aeruginosa enzyme. purified IMP-1, nitrocefin hydrolysis, epi-absorbance fluorescence. 0.45% of 290,000 active. metallo-beta-lactamase IMP-1 (Pseudomonas aeruginosa). inhibition, % at 5.6 µM. AID 1556, 2009;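 active = inhibition above the mean plus 3 SD of all compounds in the same screening run, cut at about 4.5% in these data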;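 note: 0% = IMP-1 with DMSO and 100% = DMSO wells lacking enzyme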
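System: purified IMP-1 / Input: IMP-1 dispensed at 0.2 nM / Medium: 50 mM HEPES pH 7.1, 50 µM ZnSO4, 0.05% Brij 35 / Timing: 15 min enzyme–compound preincubation, then 25 min nitrocefin reaction, 25 °C / Technique: plate fluorescence quenching by hydrolysis product, ex 480/em 530 nm / Repeats: singlicate testing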
HGIII-sPLA2 inh: human group III sPLA2 inhibitors, primary screen, biochemical, QFRET, BODIPY PC-A2 liposome substrate | QFRET BODIPY PC-A2 liposome hydrolysis, fluorescence | inhibition, % at 12.2 µM | 0.56% of 370,000 active | AID 743126, 2013;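 active = inhibition above mean plus 3 SD of compounds lying within the high and low control bounds, cut at about 19% in these data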;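 note: 0% = median of test compound wells and 100% = no enzyme DMSO wells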
Target sequence (Q9NZ20 whole entry, looked up): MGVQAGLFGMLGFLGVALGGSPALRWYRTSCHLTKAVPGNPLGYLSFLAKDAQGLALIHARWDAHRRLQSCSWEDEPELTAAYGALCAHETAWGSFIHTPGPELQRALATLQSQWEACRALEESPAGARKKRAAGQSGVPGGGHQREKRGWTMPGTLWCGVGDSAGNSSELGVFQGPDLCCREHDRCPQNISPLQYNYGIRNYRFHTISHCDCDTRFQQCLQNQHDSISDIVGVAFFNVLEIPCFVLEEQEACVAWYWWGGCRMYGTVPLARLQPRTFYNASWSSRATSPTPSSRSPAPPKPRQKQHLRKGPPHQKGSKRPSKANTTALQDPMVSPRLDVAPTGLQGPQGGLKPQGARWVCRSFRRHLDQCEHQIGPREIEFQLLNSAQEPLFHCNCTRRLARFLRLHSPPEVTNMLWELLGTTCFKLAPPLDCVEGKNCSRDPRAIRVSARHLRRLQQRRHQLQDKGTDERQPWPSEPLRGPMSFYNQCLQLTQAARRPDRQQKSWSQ
sPLA2 confirm: human group III sPLA2 inhibitors, confirmation, biochemical, QFRET, triplicate | shares compounds with HGIII-sPLA2 inh | recombinant hGIII-sPLA2, BODIPY PC-A2 QFRET fluorescence | inhibition, % at 12.2 µM | 34% of 2,000 active | AID 743280, 2014;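 active = mean inhibition across triplicates above the hit cutoff set in the earlier primary screen, cut at about 19% in these data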;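 note: 0% = enzyme with DMSO and 100% = DMSO wells lacking enzyme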
BODIPY interf: 535nm fluorescence optical interference, confirmation, artefact control for HGIII-sPLA2 inhibitor project, biochemical, QFRET | BODIPY FL product fluorescence interference | AID 743282, 2014 | shares compounds with HGIII-sPLA2 inh | inhibition, % at 12.2 µM | 8.5% of 2,000 active;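 active = average inhibition above the solvent-only control mean plus 3 SD, cut at about 6% in these data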;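 note: 0% = DMSO with substrate plus product and 100% = DMSO with substrate alone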
535nm interf DR: 535nm fluorescence optical interference, dose response, artefact control for HGIII-sPLA2 inhibitor project, biochemical, QFRET; shares compounds with HGIII-sPLA2 inh; BODIPY FL product fluorescence interference, cell-free; IC50, µM; 240 tested, under 10 active; AID 743455, 2014;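 active = IC50 at or below 10 µM; inactive = IC50 above 10 µM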
Active calls of the source: *; . = no result given.

SMILES	PfM18AAP inh	VIM-2 inh	IMP-1 inh	HGIII-sPLA2 inh	sPLA2 confirm	BODIPY interf	others
CCNC(=S)NNC(=O)c1cccc(Br)c1	-6	-2	-2	22*	33*	-4
CC(C)=C1C2CCC1C1C(=O)N(c3nccs3)C(=O)C21 (centres undefined)	0	-1	-2	21*	3	-2
S=c1[nH]nc(COc2ccc(Cl)cc2)n1-c1ccccc1	6	-3	-3	21*	34*	4	535nm interf DR=>122
Oc1ccccc1C=NNC(=S)Nc1ccc(F)cc1	.	.	.	32*	33*	13*
COc1ccc(-n2c(SCC(=O)Nc3ccc(NC(C)=O)cc3)nc3ccccc3c2=O)cc1	-6	0	0	2	.	.
O=C(NCc1ccco1)c1ccc2c(c1)N(Cc1ccccc1)C(=O)CS2=O (centres undefined)	26	-3	-4	-12	.	.
OCCN1CCN(C(=S)Nc2ccc(SC(F)F)cc2)CC1	3	-1	-3	-2	.	.
N#Cc1ccc(C=NN2CCCCCC2)cc1	.	.	.	21*	23*	2
CCC(C)[C@H](NC(=O)[C@H](Cc1ccccc1)NC(=O)OC(C)(C)C)C(=O)NCc1ccccc1Br (some centres undefined)	.	.	.	20*	-2	-18
CC(C)(C)C(=O)NC(=S)Nc1ccc(F)cc1	4	-1	-1	23*	11	-4
CC[n+]1ccccc1/C=C/c1ccc(N(C)C)cc1	0	-2	-3	-1	.	.
N#CCC[C@H]1CC[C@]2(CCCN(S(=O)(=O)c3ccccc3)C2)O1	.	.	.	20*	1	-6
S=c1[nH]nc(CCc2ccccc2)n1-c1ccc(Cl)cc1	20	-4	-4	24*	32*	3	535nm interf DR=>122
O=C(CSc1ccccc1)NNC(=O)c1ccccc1O	28	-2	-3	20*	9	-3
CCOc1ccc(CCNC(=O)C2CCCCC2)cc1OCC	.	.	.	5	.	.
CCN(CC)C(=O)CNC(=S)N(CCCN1CCOCC1)Cc1cccs1	-7	0	-1	20*	3	-11
COc1ccc(Cl)cc1NC(=O)CN(C)C(=O)c1cc2c(s1)CCC(C)C2 (centres undefined)	.	.	.	6	.	.
O=c1/c(=C/c2ccco2)sc2n1CN(c1cccc(Br)c1)CN=2	11	-1	0	-1	.	.
Cn1c(SCC(=O)Nc2ccccc2-c2ccccc2)nnc1-c1ccccc1	.	.	.	8	.	.
CCN(CC)c1ccc(/C=N/NC(=O)c2nnn(-c3nonc3N)c2C(C)C)c(O)c1	12	-2	2	24*	46*	7.6*
CN1CCN(CC(=O)Nc2ccccc2C(F)(F)F)CC1	-2	-2	-2	22*	7	-5
COc1cc(NC(=O)c2cc(C)on2)c(OC)cc1Cl	.	.	.	1	.	.
Cc1cccc(NC(=S)NNC(=O)c2ccccc2OC(F)F)c1	2	-5	-3	23*	36*	-4
COCO[C@@H]1CC(CO)=C[C@H]2OCO[C@H]21	.	.	.	1	.	.
O=c1c(/C=N/OCc2ccc(Cl)cc2Cl)c[nH]n1-c1cccc(Cl)n1	3	-5	-4	-4	.	.
O=C(N/N=C/c1cc(Br)cc([N+](=O)[O-])c1O)c1ccc(NC(=O)c2ccc(F)cc2)cc1	1	-3	-7	6	.	.
